Assay outcomes: PubChem BioAssay, several laboratories
Compounds with a hit are over-represented: about 4.9% of the library has one in this group of screens.
STAT1 inh: reduces IFN-gamma driven STAT1 reporter signal; inhibition, % at 5.5 µM; actives 0.35% (n = 200,000); NIH 3T3 STAT1-luciferase reporter, luminescence;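 active means inhibition above a set limit, the mean inhibition across all tested compounds plus 3 SD, cut at about 34% in these data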;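 further: 0% = IFN-gamma with DMSO and 100% = IFN-gamma with 300 µM nifuroxazide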
APP 5'UTR act: APP 5'UTR luciferase reporter activation. actives 1% (n = 190,000). AID 1276. SH-SY5Y APP 5'UTR luciferase reporter, luminescence; zero percent = DMSO vehicle wells. activation, % at 2 µM;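 active means activation above a set limit, based on mean plus 3 SD of controls, cut at about 140% in these data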
STAT3 blocker: STAT3 signaling inhibition. inhibition, % at 5.5 µM. U3A cells, IL-6 STAT3-luciferase reporter, luminescence; host cell line lacks STAT1. actives 0.89% (n = 190,000). AID 862;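 active means inhibition above the mean inhibition across all screened compounds plus 3 SD, cut at about 44% in these data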;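 further: 0% = DMSO only wells and 100% = 100 µM nifuroxazide control wells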
NF-kB neuron act: compounds increasing NF-kB expression in human neuronal cells; NF-kB reporter expression; active compounds read high; fold change at 12.5 µM; actives 1.6% (n = 190,000); AID 1239; in the data active means fold change above about 3.3
STAT1 activator: activators of IFN-gamma induced STAT1 signaling | activation (% of control), % at 5.5 µM | NIH 3T3 STAT1-luciferase reporter, luminescence; 100% = IFN-gamma alone, no compound | actives 2.6% (n = 200,000);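 active means activation above the screen-wide mean activation plus 3 SD, cut at about 130% in these data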;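 further: raw ratio to IFN-gamma control signal so 100% means no change and 0% no light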
STAT3 activator: STAT3 signaling activation; actives 0.91% (n = 190,000); AID 871; U3A cells, IL-6 STAT3-luciferase reporter, luminescence; 100% = signal with IL-6 EC80 alone; activation (% of control), % at 5.6 µM;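 active means activation above the screen-wide mean of compound activation plus 3 SD, cut at about 130% in these data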;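 further: 0% = background luminescence of wells with medium and substrate only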
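system = STAT3-luciferase reporter U3A cells | reagent = IL-6 stimulus at 33 ng/mL final | timing = 1 h compound pre-exposure, 6 h IL-6 stimulation, 37 °C | measured by = luminescence | evaluation = % activation versus median of IL-6-stimulated wells | control set = IL-6-only wells as 100% reference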
Starred values were filed as active, the others as inactive.

Results for COc1ccc(CCN(C)Cc2nc(Cc3ccc(OC)c(OC)c3)no2)cc1OC ?
STAT1 inh: 18; APP 5'UTR act: 6; STAT3 blocker: 12; NF-kB neuron act: 0.84; STAT1 activator: 82; STAT3 activator: 93

How did O=C1NC(NS(=O)(=O)c2ccc(Cl)cc2)(C(F)(F)F)C(=O)N1Cc1cccnc1 (configuration not stated) do in these assays?
STAT1 inh: 2; APP 5'UTR act: -13; STAT3 blocker: -3; NF-kB neuron act: 1.3; STAT1 activator: 98; STAT3 activator: 106

How did Cc1ccc(NC(=O)Cn2nc(C)c3ccccc3c2=O)cc1F do in these assays?
STAT1 inh: -7; APP 5'UTR act: -6; STAT3 blocker: -2; NF-kB neuron act: 0.97; STAT1 activator: 108; STAT3 activator: 106

Results for c1ccc(Cn2c(SCc3nc4ccccc4s3)nnc2-c2ccco2)cc1 ?
STAT1 inh: 0; APP 5'UTR act: 13; STAT3 blocker: -30; NF-kB neuron act: 1; STAT1 activator: 100; STAT3 activator: 130

What do the screens show for `COc1ccc(Nc2cc(C)c3ccccc3n2)cc1`?
STAT1 inh: -37; APP 5'UTR act: 85; STAT3 blocker: 13; NF-kB neuron act: 2; STAT1 activator: 132*; STAT3 activator: 95

Results for CCNC(=O)CSc1nnc(-c2cccs2)o1 ?
STAT1 inh: -4; APP 5'UTR act: -2; STAT3 blocker: -6; NF-kB neuron act: 1.3; STAT1 activator: 105; STAT3 activator: 110

Results for Cc1nc(Nc2ccc(C(=O)O)cc2)sc1-c1ccccc1 ?
STAT1 inh: -33; APP 5'UTR act: 160*; STAT3 blocker: 72*; STAT1 activator: 131*; STAT3 activator: 41

What do the screens show for `CN=C(Nc1cccc(OC)c1)SC1CC(=O)N(c2ccc(C(=O)O)cc2)C1=O` (configuration not stated)?
STAT1 inh: 8; APP 5'UTR act: 6; STAT3 blocker: -7; NF-kB neuron act: 1.1; STAT1 activator: 93; STAT3 activator: 104

Results for Cc1cccc(NC(=O)CCC(=O)N/N=C/c2ccco2)c1 ?
STAT1 inh: -7; APP 5'UTR act: -7; STAT3 blocker: 2; NF-kB neuron act: 0.95; STAT1 activator: 106; STAT3 activator: 99

Results for COc1ccccc1NC(=O)c1cc2ccccc2o1 ?
STAT1 inh: -58; APP 5'UTR act: 46; STAT3 blocker: -73; NF-kB neuron act: 2.4; STAT1 activator: 154*; STAT3 activator: 165*

Results for Cc1ccc(NC(=O)c2ccccc2)s1 ?
STAT1 inh: -18; APP 5'UTR act: 160*; STAT3 blocker: 39; NF-kB neuron act: 6.6*; STAT1 activator: 116; STAT3 activator: 71

Results for O=C(Nc1ccc(Nc2ccccc2)cc1)c1ccco1 ?
STAT1 inh: -37; APP 5'UTR act: 94; STAT3 blocker: 1; NF-kB neuron act: 4.2*; STAT1 activator: 134*; STAT3 activator: 98

How did O=C(COc1cc(F)ccc1[N+](=O)[O-])Nc1cccc(Br)c1 do in these assays?
STAT1 inh: -33; APP 5'UTR act: 40; STAT3 blocker: 17; NF-kB neuron act: 1.3; STAT1 activator: 129*; STAT3 activator: 90

How did CCN(CC(=O)N1CCc2ccccc2C1)S(=O)(=O)c1ccc2ccccc2c1 do in these assays?
STAT1 inh: 7; APP 5'UTR act: -17; STAT3 blocker: 11; NF-kB neuron act: 1; STAT1 activator: 94; STAT3 activator: 96

What do the screens show for `CC(=O)Nc1cccc(-c2csc(Nc3ccccn3)n2)c1`?
STAT1 inh: -49; APP 5'UTR act: 184*; STAT3 blocker: 18; NF-kB neuron act: 5.4*; STAT1 activator: 143*; STAT3 activator: 87

What do the screens show for `CCCc1nn(C)c(C(N)=O)c1[N+](=O)[O-]`?
STAT1 inh: -9; APP 5'UTR act: -23; STAT3 blocker: -36; NF-kB neuron act: 1.3; STAT1 activator: 106; STAT3 activator: 133

What do the screens show for `Cc1c(N=Cc2cc(Br)cc(Br)c2O)cccc1C(=O)O`?
STAT1 inh: 8; APP 5'UTR act: 3; STAT3 blocker: 0; NF-kB neuron act: 1.1; STAT1 activator: 93; STAT3 activator: 98

How did c1ccc2[nH]c(SN3CCOCC3)nc2c1 do in these assays?
STAT1 inh: 1; APP 5'UTR act: 5; STAT3 blocker: 13; NF-kB neuron act: 1.1; STAT1 activator: 99; STAT3 activator: 92

Results for O=C(Oc1ccc2cc(Br)ccc2c1)N1CCCCCC1 ?
STAT1 inh: -35; APP 5'UTR act: 68; STAT3 blocker: -3; NF-kB neuron act: 2.3; STAT1 activator: 131*; STAT3 activator: 104

Results for CCOc1cc(C(=O)NCCN2C(=O)S/C(=C\c3cccnc3)C2=O)cc(OCC)c1OCC ?
STAT1 inh: 4; STAT3 blocker: -18; NF-kB neuron act: 0.67; STAT1 activator: 96; STAT3 activator: 116

What do the screens show for `CCOC(=O)c1sc(=NC(=O)c2cccs2)n(C)c1C`?
STAT1 inh: -36; APP 5'UTR act: 141*; STAT3 blocker: -24; NF-kB neuron act: 5.4*; STAT1 activator: 133*; STAT3 activator: 128

What do the screens show for `Cc1cc(C(=O)CSc2nc3ccccc3[nH]2)c(C)n1C`?
STAT1 inh: -45; APP 5'UTR act: 149*; STAT3 blocker: 24; NF-kB neuron act: 4*; STAT1 activator: 142*; STAT3 activator: 83

How did CCc1ccc(/C=C/C(=O)C2C(=O)c3ccccc3C2=O)cc1 do in these assays?
STAT1 inh: 39*; APP 5'UTR act: 20; STAT3 blocker: 52*; NF-kB neuron act: 1.1; STAT1 activator: 65; STAT3 activator: 62

What do the screens show for `Cc1ccc2c(c1)sc(=NC(=O)c1cccs1)n2C`?
STAT1 inh: 81*; APP 5'UTR act: 220*; STAT3 blocker: 88*; NF-kB neuron act: 2.2; STAT1 activator: 24; STAT3 activator: 32

Results for Cc1ccc(C2=C/C(=C/c3cccs3)C(=O)O2)cc1 ?
STAT1 inh: -16; APP 5'UTR act: -2; STAT3 blocker: -7; NF-kB neuron act: 0.9; STAT1 activator: 114; STAT3 activator: 105

Results for CCN(CC)C(=O)c1cn(-c2ccccc2)nc1-c1ccc2c(c1)OCCO2 ?
STAT1 inh: 9; APP 5'UTR act: -6; STAT3 blocker: 0; NF-kB neuron act: 1; STAT1 activator: 90; STAT3 activator: 101
